Consider 21 molecules from ChEMBL document CHEMBL3244133, “Synthesis and biological activities of some uronic acids, uronates, uronamides, and urononitriles of pyrimidine nucleosides” (J Med Chem, 1978).

Molecules are shown by their SMILES. Activity calls are given as the source filed them. No cut-off for these calls is given here.

Molecular target in the first series: not listed separately
Description: Competitive inhibition of HSV-1 pyrimidine deoxythymidine kinase using 2-[14C]deoxythymidine as substrate. Details: species or system Human alphaherpesvirus 1.
Details: not given
In outline: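 HSV-1 encoded pyrimidine deoxyribonucleoside kinase, purified from LMTK⁻ cells. Assay at 37 °C in 50 mM Tris pH 7.8 with 3 mM ATP·Mg²⁺, 0.3 mg/mL BSA, 0.3 mM 2-mercaptoethanol and 2% glycerol. Substrate was varied [2-¹⁴C]deoxythymidine plus analogue. Reaction was started with enzyme; aliquots were taken over time and phosphorylated product measured. Ki came from double-reciprocal plots.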
`O=C(O)[C@H]1O[C@@H](n2cc(I)c(O)nc2=O)C[C@@H]1O`: the affinity corresponds to a Ki of 4.2 µM.

With `N#C[C@H]1O[C@@H](n2cc(F)c(=O)[nH]c2=O)C[C@@H]1O`, the inhibition constant Ki is 75 µM.

`CC(=O)O[C@H]1C[C@H](n2cc(Br)c(=O)[nH]c2=O)O[C@@H]1C#N` yielded a Ki of 28 µM.

`COC(=O)[C@H]1O[C@@H](n2cc(I)c(=O)[nH]c2=O)C[C@@H]1O` registered a Ki of 1.5 µM.

With `COC(=O)[C@H]1O[C@@H](n2cc(C)c(=O)[nH]c2=O)C[C@@H]1O`, the affinity corresponds to a Ki of 4 µM.

The molecule `CC(=O)O[C@H]1C[C@H](n2cc(C)c(=O)[nH]c2=O)O[C@@H]1CO` came in with an inhibitory constant (Ki) of 58 µM.

For `NC(=O)[C@H]1O[C@@H](n2cc(F)c(=O)[nH]c2=O)C[C@@H]1O`, the affinity, expressed as Ki, was 18 µM.

`N#C[C@H]1O[C@@H](n2cc(Br)c(=O)[nH]c2=O)C[C@@H]1O` yielded a Ki of 1.8 µM.

Molecule `CC(=O)O[C@H]1C[C@H](n2cc(F)c(=O)[nH]c2=O)O[C@@H]1C(N)=O` came in with a Ki of 960 µM.

Another series concerns Lacticaseibacillus casei. Description: Inhibition of Lactobacillus casei deoxythymidylate synthetase at 250 uM.
Details: not given
Take `O=C(O)[C@H]1O[C@@H](n2cc(F)c(=O)[nH]c2=O)C[C@@H]1O` [RIBOFURANURONIC ACID]: the inhibition result was “inactive”.

With `NC(=O)[C@H]1O[C@@H](n2ccc(O)nc2=O)C[C@@H]1O` (stereo in doubt; 19), the inhibition entry was “inactive”.

In the case of `N#C[C@H]1O[C@@H](n2cc(F)c(=O)[nH]c2=O)C[C@@H]1O`, the inhibition entry was “inactive”.

Regarding `NC(=O)[C@H]1O[C@@H](n2cc(F)c(=O)[nH]c2=O)C[C@@H]1O`, the inhibition result is “inactive”.

For another series, the system named is L1210. Description: Inhibition of deoxythymidylate synthetase in mouse L1210 cells at 250 uM.
Details: not given
The class given is cell-based.
With `O=C(O)[C@H]1O[C@@H](n2cc(F)c(=O)[nH]c2=O)C[C@@H]1O` [RIBOFURANURONIC ACID], the inhibition entry was “inactive”.

Turning to `NC(=O)[C@H]1O[C@@H](n2ccc(O)nc2=O)C[C@@H]1O` (stereo in doubt; 19), the inhibition result is “inactive”.

With `N#C[C@H]1O[C@@H](n2cc(F)c(=O)[nH]c2=O)C[C@@H]1O`, the inhibition result was “inactive”.

Regarding `NC(=O)[C@H]1O[C@@H](n2cc(F)c(=O)[nH]c2=O)C[C@@H]1O`, the inhibition result was “inactive”.

System in a further series: not listed separately
Description: Retention time of the compound by liquid chromatography. The class given is physicochemical.
Details: not given
In outline:
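Reverse-phase HPLC with a methanol-water gradient, separating uronic acids from the parent pyrimidine bases and nucleosides.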
`O=c1[nH]cc(F)c(=O)[nH]1` [FLUOROURACIL]: the Retention_time stood at 5.29 min.

Regarding `Nc1ccn([C@@H]2O[C@H](CO)[C@@H](O)[C@@H]2O)c(=O)n1` [CYTARABINE], the Retention_time came to 2.07 min.

As to `Nc1nc(=O)n([C@H]2C[C@H](O)[C@@H](CO)O2)cc1Br`, the Retention_time was found to be 16.53 min.

Turning to `Nc1nc(=O)n([C@H]2C[C@H](O)[C@@H](C(=O)O)O2)cc1I`, the Retention_time came to 3.35 min.

With `Nc1nc(=O)n([C@H]2C[C@H](O)[C@@H](C(=O)O)O2)cc1Br`, the Retention_time is recorded as 3.05 min.

`Nc1nc(=O)n([C@H]2C[C@H](O)[C@@H](CO)O2)cc1I` [IBACITABINE] had a Retention_time of 19.87 min.

In turn, `O=c1[nH]cc(I)c(=O)[nH]1` had a Retention_time of 8.85 min.

As to `O=C(O)[C@H]1O[C@@H](n2cc(I)c(O)nc2=O)C[C@@H]1O`, the Retention_time turned out to be 2.97 min.

Turning to `O=c1[nH]cc(Br)c(=O)[nH]1` [5-BROMOURACIL], the Retention_time was 7.69 min.

The next series deals with CCRF S-180. Description: Cytotoxicity against mouse S180 cells at 5 uM after 18 to 42 hrs relative to control. The class given is functional.
Details: not given
On to `Nc1ccn([C@@H]2O[C@H](CO)[C@@H](O)[C@@H]2O)c(=O)n1` [CYTARABINE], for which the inhibition at 5 µM amounted to 98%.

A further series concerns Enterococcus faecium. Description: Antimicrobial activity against Streptococcus faecium after 15 to 17 hrs by turbidity assay. The conditions noted are these: read-out: ED50 (the source's name). The class given is functional. In outline: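 S. faecium (ATCC 8043), washed and resuspended in saline to 100 Klett units, then diluted 10-fold as inoculum. Test compound was added to basal medium with deoxythymidine (7 μM final) or folic acid (4.53 nM final). Incubation was 15-17 h at 37 °C. Growth was taken as the turbidity change before versus after incubation, read on a Klett colorimeter with a red filter (640-700 nm).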
Consider `Cc1cn([C@H]2C[C@H](O)[C@@H](CO)O2)c(=O)[nH]c1=O` [DOXRIBTIMINE], for which the EC50 is 11 µM.

As for `Nc1ccn([C@H]2C[C@H](O)[C@@H](CO)O2)c(=O)n1` [DOXECITINE], the EC50 is 50 µM.

System in another series: not listed separately
Description: Antiviral activity against HSV1 CL101 infected in African green monkey Vero cells assessed as inhibition of plaque formation at 200 uM after 40 hrs relative to control. The conditions noted are these: Human alphaherpesvirus 1, Vero. The series is classed as functional, Herpes simplex virus (type 1 / strain CL101).
As to `Nc1ccn([C@@H]2O[C@H](CO)[C@@H](O)[C@@H]2O)c(=O)n1` [CYTARABINE], the inhibition at 200 µM is 91%.

System in another series: not listed separately
Description: Dissociation constant, pKa of the compound. The class given is physicochemical.
Details: not given
As for `Cc1cn([C@H]2C[C@H](O)[C@@H](CO)O2)c(=O)[nH]c1=O` [DOXRIBTIMINE], the pKa amounted to 9.8.
